In ChEMBL document CHEMBL4354813, “Design, Synthesis, and Pharmacological Evaluation of Potent Positive Allosteric Modulators of the Glucagon-like Peptide-1 Receptor (GLP-1R)” (J Med Chem, 2020):
Blank lines part the entries; values can stand above or below the molecule they belong to. The source made the active and inactive calls. The rule behind the calls is not given here.

Experiments:
[1] = Apparent permeability from apical and basolateral in human Caco2/TC7 cells at apical pH 6.5 with 0.5% BSA and basolateral pH 7.4 with 5% BSA at 20 uM incubated for 2 hrs by LC-MS/MS analysis; details: caco2/tc7, pH 6.5 apical, pH 7.4 basolateral
[2] = Metabolic lability in human liver microsomes incubated up to 20 mins by LC-MS/MS analysis
[3] = Volume of distribution at steady state in Wistar rat at 3 mg/kg, iv administered as single dose treated 2 hrs after dosing with 40 mg/kg, po OATP/MRP2 inhibitor rifampicin and measured up to 24 hrs ESI-LC/MS-MS analysis; format: ADME, organism-based; details: in vivo, read-out: Vdss
Mus musculus = assay: Suppression of blood glucose concentration in GLP-1R (-/-) C57Bl/6J mouse model at 30 mg/kg, po dosed 1 hrs before test and treated with 60 mg/kg, po OATP/MRP2 inhibitor rifampicin 2.5 hrs prior to oral glucose-tolerance test; format: functional, organism-based
Method in brief: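 GLP-1R-/- male mice aged 10 weeks, n=6, fasted overnight. Rifampicin 60 mg/kg p.o. 2.5 h before the oGTT, compound p.o. 1 h before, with or without GLP1(9-36)NH2 i.p. 15 min before. Glucose 2 g/kg orally. Tail-vein blood glucose by glucometer at 0, 15, 30, 60 and 90 min.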

[4] = Clearance in C57Bl6 mouse at 3 mg/kg, iv administered as single dose measured up to 24 hrs ESI-LC/MS-MS analysis; format: ADME, organism-based; details: in vivo
Method in brief: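 Female C57Bl6 mice (n=24) given single 3 mg/kg i.v. in solution (75% water : 25% of 75% Glycoferol/25% Cremophor); plasma sampled at 0.083, 0.25, 0.5, 1, 2, 4, 6, 8, 24 h; heparinized plasma after acetonitrile protein precipitation analysed by ESI-LC/MS-MS (LOQ 5 ng/mL); noncompartmental parameters with linear trapezoidal calculation.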

[5] = AUClast in Wistar rat at 10 mg/kg, po administered as single dose treated 2 hrs after dosing with 40 mg/kg, po OATP/MRP2 inhibitor rifampicin and measured up to 24 hrs ESI-LC/MS-MS analysis; format: ADME, organism-based; parameters: dose 10 mg/kg, time < 24 hr, route oral; details: in vivo
Method in brief: (§1)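 Male Wistar rats (n=3 per route) pretreated orally with rifampicin 40 mg/kg (0.6% methylcellulose, 0.5% Tween 80 in water) 2 h before compound, given 3 mg/kg i.v. in Glycoferol/Cremophor-water solution or 10 mg/kg p.o. wet-milled suspension. Plasma sampled up to 24 h; ESI-LC/MS-MS after acetonitrile precipitation (LOQ 1 ng/mL); noncompartmental analysis.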

[6] = Cmax in Wistar rat at 10 mg/kg, po administered as single dose measured up to 24 hrs ESI-LC/MS-MS analysis; format: ADME, organism-based; parameters: dose 10 mg/kg, route oral; details: in vivo
Method in brief: (§2)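 Single dose of compound: 3 mg/kg i.v. in solution (75% water : 25% of 75% Glycoferol/25% Cremophor) or 10 mg/kg p.o. as wet-milled suspension (0.6% methylcellulose, 0.5% Tween 80 in water); male Wistar rats n=3 per route, female C57Bl6 mice n=24 per route. Plasma sampled 0.25–24 h (p.o.), 0.083–24 h (i.v.); heparinized plasma, acetonitrile precipitation, ESI-LC/MS-MS (LOQ 1 ng/mL rat, 5 ng/mL mouse); noncompartmental analysis, linear trapezoidal.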

[7] = Efflux ratio in human Caco2/TC7 cells at pH 7.4 in presence of 0.5% BSA; format: ADME, cell-based; details: Caco-2, pH 7.4
Method in brief: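 Efflux in Caco-2/TC7 cells under isocratic conditions, pH 7.4 and 0.5% BSA in both compartments, compound 2 µM, with and without cyclosporine A as efflux inhibitor; LC-MS/MS analysis.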

[8] = Solubility in pH 7.4 buffer; format: physicochemical
[9] = Stability in mouse plasma by LC-MS/MS analysis; format: ADME, cell-free
[10] = Permeability from apical and basolateral in human Caco2/TC7 cells at pH 7.4 in presence of 0.5% BSA; format: ADME, cell-based; details: caco2/tc7, pH 7.4
[11] = Chemical stability in pH 7.4 buffer; format: physicochemical
[12] = Oral bioavailability in Wistar rat at 10 mg/kg administered as single dose measured up to 24 hrs ESI-LC/MS-MS analysis; format: ADME, organism-based; details: in vivo
Method in brief: as §2

Rattus norvegicus [13] = organism: Rattus norvegicus; assay: Improvement in 10 nM GLP1(9-36)NH2-mediated glucose-stimulated insulin secretion in dispersed rat pancreatic islets at 10 uM incubated for 2 hrs by ELISA; format: functional
Method in brief: (§3)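 Dispersed islets from male Sprague Dawley rats (collagenase digestion, Histopaque purification, Accutase dispersal, cultured up to 4 days). Pre-incubated 1 h in Krebs-Ringer with 5.6 mM glucose, then 2 h at 37 °C with 15 mM glucose, ±10 nM GLP1(9-36)NH2, ±compound 10 µM, DMSO vehicle; insulin by HTRF ELISA as % of total, n-fold vs control; N≥9.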

[14] = Metabolic lability in mouse liver microsomes incubated up to 20 mins by LC-MS/MS analysis
[15] = Volume of distribution at steady state in C57Bl6 mouse at 3 mg/kg, iv administered as single dose measured up to 24 hrs ESI-LC/MS-MS analysis; format: ADME, organism-based; details: in vivo, read-out: Vdss
Method in brief: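 Single dose of 3 mg/kg i.v. in water/Glycoferol/Cremophor solution to female C57Bl6 mice (n=24) or male Wistar rats (n=3). In rats, rifampicin 40 mg/kg p.o. was given 2 h before dosing where indicated. Plasma sampled at 0.083–24 h. ESI-LC/MS-MS after acetonitrile precipitation. Non-compartmental analysis.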

Rattus norvegicus [16] = organism: Rattus norvegicus; assay: Inhibition of glucose-stimulated insulin secretion in dispersed rat pancreatic islets at 10 uM incubated for 2 hrs by ELISA; format: functional
Method in brief: as §3

[17] = Clearance in Wistar rat at 3 mg/kg, iv administered as single dose measured up to 24 hrs ESI-LC/MS-MS analysis; details: in vivo
[18] = Chemical stability in presence of GSH; format: physicochemical
[19] = Cmax in C57Bl6 mouse at 10 mg/kg, po administered as single dose measured up to 24 hrs ESI-LC/MS-MS analysis; format: ADME, organism-based; parameters: dose 10 mg/kg, route oral; details: in vivo
Method in brief: as §2

[20] = Oral bioavailability in Wistar rat at 10 mg/kg administered as single dose treated 2 hrs after dosing with 40 mg/kg, po OATP/MRP2 inhibitor rifampicin and measured up to 24 hrs ESI-LC/MS-MS analysis; format: ADME, organism-based; details: in vivo
Method in brief: as §1

Rattus norvegicus [21] = organism: Rattus norvegicus; assay: Improvement in 10 nM GLP1(9-36)NH2-mediated glucose-stimulated insulin secretion in dispersed rat pancreatic islets at 10 uM incubated for 2 hrs under […] conditions by ELISA; format: functional
Rattus norvegicus [22] = organism: Rattus norvegicus; assay: Inhibition of GLP1(9-36)NH2-mediated glucose-stimulated insulin secretion in dispersed rat pancreatic islets at 10 uM incubated for 2 hrs by ELISA; format: functional
Method in brief: as §3

Pancreatic islet = assay: Inhibition of GLP1(9-36)NH2-mediated glucose-stimulated insulin secretion in dispersed GLP-1(-/-) mouse pancreatic islets at 10 uM incubated for 2 hrs by ELISA; format: functional, cell-based

Papp [1]: 32 ×10⁻⁷ cm/s
metabolized at 20 min [2]: 20%
Vd [3]: 0.815 L/kg
clearance [4]: 109 mL/min/kg
AUC(0-t) at 24 h [5]: 7340 ng·h/mL
Cmax [6]: 106 ng/mL
efflux ratio [7]: 247
solubility [8]: > 853 µM
Stability [9]: 98%
permeability [10]: 0.18 ×10⁻⁷ cm/s
Stability [11]: 99%
bioavailability [12]: 9%
metabolized at 20 min [14]: 5%
Vd [15]: 0.934 L/kg
CL [17]: 118 mL/min/kg
Stability [18]: 100%
Cmax [19]: 227 ng/mL
bioavailability [20]: 100%
SMILES: CC(C)(C)OC(=O)n1c2c(c3ccccc31)C[C@H]1C(=O)N3C[C@@H](CC(=O)O)C[C@H]3[C@@H]2N1C(=O)CC1CCC(F)(F)CC1
Activity (Mus musculus): inactive
Activity (Rattus norvegicus [13]): Active
inhibition (Rattus norvegicus [16]): inactive
Activity (Rattus norvegicus [21]): inactive

SMILES: CC(O)CCN1C[C@H]2c3c(c4ccccc4n3C(=O)OC(C)(C)C)C[C@@H](C1=O)N2C(=O)CC1CCC(F)(F)CC1 (some centres undefined)
inhibition (Rattus norvegicus [22]): Active
inhibition (Pancreatic islet): Active
